The results in this text go back to ChEMBL document CHEMBL1144541, “Antinociceptive and antiinflammatory activities and QSAR studies on 2-substituted-4,5-diphenyl-1H-imidazoles” (2007).

The structures appear in SMILES notation.

Common to all, as to assay type: functional
For test [1], the system named is Mus musculus. The experiment in a line: Antinociceptive activity in ip dosed Swiss albino mouse assessed as latency time by hot plate method. In a few lines:
(§1)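 Swiss albino mice (20–25 g) were housed 7 days at 30 ± 1 °C before testing, in groups of six. Compounds were given ip at 9.5–12.58 mg/kg as a 0.2% Tween suspension. Mice were placed on a 55 ± 0.5 °C hot plate before dosing and at 15, 30, 60 and 120 min after dosing, with a 15 s cut-off. Significance was assessed by Student's t test.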
On the technique in general: In hot-plate and tail-flick tests a longer latency is read as antinociception.

The subject of test [2] is Mus musculus. The experiment in a line: Antinociceptive activity in ip dosed Swiss albino mouse assessed as latency time after 120 mins by tail flick method. Summed up:
(§2)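 Swiss albino mice (20–25 g) received compounds ip at 9.5–12.58 mg/kg in 0.2% Tween suspension. Tail-flick latency to radiant heat was measured, with stimulus intensity set to give a 3–4 s baseline. Readings were taken just before injection and at 15, 30, 60 and 120 min after. Significance was assessed by Student's t test.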

In test [3] the test system is Mus musculus. The experiment in a line: Antinociceptive activity in ip dosed Swiss albino mouse assessed as latency time after 60 mins by hot plate method. Summed up:
as §1

The test system of test [4] is Mus musculus. The experiment in a line: Antinociceptive activity in ip dosed Swiss albino mouse assessed as latency time after 60 mins by tail flick method. In a few lines:
as §2

Test [5] relates to Mus musculus. The experiment in a line: Antinociceptive activity in ip dosed Swiss albino mouse assessed as latency time after 30 mins by hot plate method. Summed up:
as §1

The subject of test [6] is Mus musculus. The experiment in a line: Antinociceptive activity in ip dosed Swiss albino mouse assessed as latency time by tail flick method. Summed up: as §2
Another test deals with Rattus norvegicus. The experiment in a line: Antiinflammatory activity assessed as reduction of carrageenan-induced paw volume in intraperitoneally dosed Wistar rat after 3 hrs. Also on record: scale not given: the % may be the effect or the level left. In a few lines:
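Wistar rats of either sex (120–150 g) were dosed ip with compounds at 9.5–12.58 mg/kg in 0.2% Tween suspension. After 1 h, 0.05 ml of 1.0% w/v carrageenan in 0.9% NaCl was injected into the left hind paw. Paw volume was measured by mercury-displacement plethysmometry before injection and at 1, 2 and 3 h. Percent inhibition of the 3 h swelling was calculated.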
In general terms: Carrageenan injected into the paw causes an acute inflammation.

Test [7] relates to Mus musculus. The experiment in a line: Antinociceptive activity in ip dosed Swiss albino mouse assessed as latency time after 15 mins by hot plate method. In a few lines:
as §1

Test [8] has as its system Mus musculus. The experiment in a line: Antinociceptive activity in ip dosed Swiss albino mouse assessed as latency time after 15 mins by tail flick method. Summed up: as §2
Test [9] deals with Mus musculus. The experiment in a line: Antinociceptive activity in ip dosed Swiss albino mouse assessed as latency time after 30 mins by tail flick method. Summed up:
as §2

For test [10], the system named is Mus musculus. The experiment in a line: Antinociceptive activity in ip dosed Swiss albino mouse assessed as latency time after 120 mins by hot plate method. In a few lines: as §1

Take `C=CCc1nc(-c2ccccc2)c(-c2ccccc2)[nH]1`: the Activity in the test on Mus musculus [1] was determined as 4.66 s; with Mus musculus [2], 4.29 s; in the test with Mus musculus [3], 5.33 s; with Mus musculus [4] it was 4.27 s; with Mus musculus [5], 5.12 s; in the test with Mus musculus [6], 3.98 s. The Activity in the test on Rattus norvegicus is listed as 32.56%; in the test on Mus musculus [7] it was 5.08 s; in the test with Mus musculus [8], 4.02 s; with Mus musculus [9], 4.23 s; in the test on Mus musculus [10], 5.47 s.

On to `Ic1ccc(-c2nc(-c3ccccc3)c(-c3ccccc3)[nH]2)cc1`, for which the Activity is on record as 4.45 s with Mus musculus [1]; 6.5 s in the test with Mus musculus [2]; 6.18 s in the test on Mus musculus [3]; 5.89 s in the test on Mus musculus [4]; 5.33 s with Mus musculus [5]; 4.16 s in the test on Mus musculus [6]. Further, the Activity worked out at 27.91% in the test with Rattus norvegicus; 4.64 s in the test with Mus musculus [7]; 4.26 s with Mus musculus [8]; 5.21 s in the test on Mus musculus [9]; 6.18 s in the test with Mus musculus [10].

With `c1ccc(-c2nc[nH]c2-c2ccccc2)cc1`, the Activity is given as 4.66 s with Mus musculus [1]; 4.02 s in the test on Mus musculus [2]; 5.05 s with Mus musculus [3]; 4.01 s in the test on Mus musculus [4]; 4.83 s with Mus musculus [5]; 3.9 s in the test on Mus musculus [6]. The Activity was 20.94% in the test on Rattus norvegicus; 4.83 s in the test on Mus musculus [7]; 3.92 s in the test with Mus musculus [8]; 4.01 s in the test with Mus musculus [9]; 5.2 s in the test on Mus musculus [10].

`COc1cccc(-c2nc(-c3ccccc3)c(-c3ccccc3)[nH]2)c1`: the Activity is recorded as 4.67 s with Mus musculus [1]; 7.99 s in the test on Mus musculus [2]; 7.42 s with Mus musculus [3]; 6.75 s with Mus musculus [4]; 6.15 s with Mus musculus [5]; 4.12 s in the test with Mus musculus [6]. In addition, the Activity in the test with Rattus norvegicus is 37.21%; in the test with Mus musculus [7], 5.02 s; in the test on Mus musculus [8], 4.12 s; in the test with Mus musculus [9] it was 4.56 s; in the test on Mus musculus [10] it was 8.79 s.

In the case of `Fc1ccc(-c2nc(-c3ccccc3)c(-c3ccccc3)[nH]2)cc1`, the Activity with Mus musculus [1] turned out to be 4.78 s; with Mus musculus [2] it was 10.67 s; with Mus musculus [3], 9.33 s; with Mus musculus [4], 8.92 s; in the test with Mus musculus [5] it was 7.5 s; in the test with Mus musculus [6], 4.55 s. Besides, the Activity with Rattus norvegicus was determined as 79.07%; with Mus musculus [7] it was 4.93 s; in the test on Mus musculus [8], 4.87 s; with Mus musculus [9], 7.14 s; with Mus musculus [10] it was 10.83 s.

For `CN(C)c1ccc(-c2nc(-c3ccccc3)c(-c3ccccc3)[nH]2)cc1`, the Activity in the test with Mus musculus [1] is on record as 4.5 s; with Mus musculus [2] it was 10.18 s; in the test with Mus musculus [3], 8.33 s; in the test with Mus musculus [4] it was 7.93 s; in the test with Mus musculus [5] it was 7.16 s; in the test on Mus musculus [6], 4.26 s. Besides, the Activity with Rattus norvegicus is listed as 69.77%; in the test with Mus musculus [7], 4.76 s; in the test on Mus musculus [8], 4.45 s; in the test with Mus musculus [9] it was 6.32 s; in the test with Mus musculus [10], 10.3 s.

`Cc1nc(-c2ccccc2)c(-c2ccccc2)[nH]1`: the Activity is on record as 4.65 s in the test with Mus musculus [1]; 4.35 s with Mus musculus [2]; 5.47 s with Mus musculus [3]; 4.35 s in the test with Mus musculus [4]; 5.33 s in the test on Mus musculus [5]; 4.12 s with Mus musculus [6]. Besides, the Activity is recorded as 25.59% in the test on Rattus norvegicus; 5.1 s in the test on Mus musculus [7]; 4.17 s in the test with Mus musculus [8]; 4.28 s with Mus musculus [9]; 5.52 s with Mus musculus [10].

As for `O=[N+]([O-])c1ccc(-c2nc(-c3ccccc3)c(-c3ccccc3)[nH]2)cc1`, the Activity with Mus musculus [1] is 4.37 s; with Mus musculus [2], 5.13 s; in the test with Mus musculus [3], 5.82 s; in the test with Mus musculus [4] it was 5.12 s; in the test on Mus musculus [5], 4.66 s; with Mus musculus [6], 4.13 s. Also, the Activity in the test with Rattus norvegicus was 25.59%; in the test with Mus musculus [7], 4.6 s; with Mus musculus [8], 4.14 s; with Mus musculus [9] it was 5.09 s; with Mus musculus [10] it was 5.83 s.

In the case of `c1ccc(-c2nc(-c3ccccc3)c(-c3ccccc3)[nH]2)cc1`, the Activity was found to be 4.63 s in the test on Mus musculus [1]; 5.78 s in the test with Mus musculus [2]; 6.07 s in the test on Mus musculus [3]; 5.12 s in the test on Mus musculus [4]; 5.28 s with Mus musculus [5]; 4.13 s in the test on Mus musculus [6]. For the same compound, the Activity amounted to 30.24% in the test with Rattus norvegicus; 4.58 s in the test on Mus musculus [7]; 4.13 s in the test with Mus musculus [8]; 4.67 s with Mus musculus [9]; 6.1 s in the test on Mus musculus [10].

For `Clc1ccc(-c2nc(-c3ccccc3)c(-c3ccccc3)[nH]2)cc1`, the Activity was found to be 4.66 s in the test with Mus musculus [1]; 10.5 s with Mus musculus [2]; 8.98 s in the test with Mus musculus [3]; 8.37 s with Mus musculus [4]; 7.43 s with Mus musculus [5]; 4.52 s in the test on Mus musculus [6]. In addition, the Activity with Rattus norvegicus is on record as 81.4%; with Mus musculus [7], 4.9 s; in the test with Mus musculus [8] it was 4.67 s; with Mus musculus [9], 6.92 s; with Mus musculus [10] it was 10.35 s.

For the compound `Nc1ccc(-c2nc(-c3ccccc3)c(-c3ccccc3)[nH]2)cc1`, the Activity in the test on Mus musculus [1] is 4.48 s; in the test with Mus musculus [2], 10.05 s; in the test on Mus musculus [3], 8.25 s; in the test on Mus musculus [4] it was 7.77 s; in the test with Mus musculus [5], 7.01 s; in the test with Mus musculus [6] it was 4.22 s. Further, the Activity is 81.4% with Rattus norvegicus; 4.69 s in the test with Mus musculus [7]; 4.27 s with Mus musculus [8]; 6.18 s in the test with Mus musculus [9]; 10.08 s in the test with Mus musculus [10].

`Oc1ccc(-c2nc(-c3ccccc3)c(-c3ccccc3)[nH]2)cc1`: the Activity was determined as 4.55 s in the test with Mus musculus [1]; 10.33 s in the test on Mus musculus [2]; 8.63 s in the test with Mus musculus [3]; 8.18 s in the test with Mus musculus [4]; 7.21 s in the test with Mus musculus [5]; 4.4 s with Mus musculus [6]. The Activity in the test with Rattus norvegicus was found to be 83.73%; in the test on Mus musculus [7], 4.81 s; with Mus musculus [8], 4.48 s; in the test on Mus musculus [9] it was 6.79 s; in the test with Mus musculus [10] it was 10.33 s.

Take `Cc1ccc(-c2nc(-c3ccccc3)c(-c3ccccc3)[nH]2)cc1`: the Activity came to 4.35 s in the test with Mus musculus [1]; 4.89 s with Mus musculus [2]; 4.83 s in the test with Mus musculus [3]; 4.82 s with Mus musculus [4]; 4.62 s in the test on Mus musculus [5]; 4.14 s with Mus musculus [6]. The Activity is 11.63% with Rattus norvegicus; 4.5 s in the test on Mus musculus [7]; 4.14 s in the test on Mus musculus [8]; 4.82 s in the test on Mus musculus [9]; 4.82 s in the test on Mus musculus [10].

In the case of `Cc1cccc(-c2nc(-c3ccccc3)c(-c3ccccc3)[nH]2)c1`, the Activity came to 4.56 s with Mus musculus [1]; 5.93 s in the test on Mus musculus [2]; 4.67 s in the test on Mus musculus [3]; 5.89 s with Mus musculus [4]; 4.63 s with Mus musculus [5]; 4.1 s in the test with Mus musculus [6]. Further, the Activity with Rattus norvegicus amounted to 9.31%; in the test on Mus musculus [7], 4.6 s; in the test with Mus musculus [8] it was 4.1 s; in the test with Mus musculus [9], 4.48 s; in the test with Mus musculus [10], 5.72 s.

Take `COc1cc(-c2nc(-c3ccccc3)c(-c3ccccc3)[nH]2)ccc1O`: the Activity was 4.68 s in the test on Mus musculus [1]; 8.34 s with Mus musculus [2]; 7.92 s in the test with Mus musculus [3]; 7.18 s in the test on Mus musculus [4]; 6.2 s in the test with Mus musculus [5]; 4.16 s in the test on Mus musculus [6]. Also, the Activity in the test with Rattus norvegicus is given as 58.14%; with Mus musculus [7], 5.23 s; in the test with Mus musculus [8], 4.12 s; in the test on Mus musculus [9] it was 5.57 s; with Mus musculus [10], 8.99 s.

Take `Brc1ccc(-c2nc(-c3ccccc3)c(-c3ccccc3)[nH]2)cc1`: the Activity is reported as 4.45 s in the test on Mus musculus [1]; 6.83 s in the test on Mus musculus [2]; 6.38 s with Mus musculus [3]; 6.5 s in the test on Mus musculus [4]; 6.37 s in the test with Mus musculus [5]; 4.2 s with Mus musculus [6]. In addition, the Activity with Rattus norvegicus is reported as 74.42%; with Mus musculus [7] it was 4.65 s; in the test with Mus musculus [8] it was 4.45 s; in the test on Mus musculus [9], 5.33 s; in the test with Mus musculus [10], 6.38 s.
